Test results as given in ChEMBL document CHEMBL5154824, “Design and synthesis of multifunctional microtubule targeting agents endowed with dual pro-apoptotic and anti-autophagic efficacy” (Eur J Med Chem, 2022).
Values after ≈ are worked out from the molar mass of the structure shown. Active and inactive are the calls of the source. The calls are words filed in the database; no cut-off is given here.

What was measured:
SCC-4 [1] = assay: Cytotoxicity against human SCC-4 cells assessed as reduction in cell viability measured after 48 hrs by alamar blue viability assay; assay type: functional, cell-based; conditions: SCC-4, 48 h
Method in brief: (§1)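 Oral squamous carcinoma cells were exposed for 48 h to at least 8 increasing concentrations. Viability was read by AlamarBlue. IC50 is the concentration that halves viability, taken as the mean ± SD of at least three independent experiments.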

Ca9-22 = assay: Cytotoxicity against human Ca9-22 cells assessed as reduction in cell viability measured after 48 hrs by alamar blue viability assay; assay type: functional, cell-based; conditions: Ca9-22, 48 h; method in brief: as §1
[2] = Cytotoxicity against human TR146 cells assessed as reduction in cell viability measured after 48 hrs by alamar blue viability assay; assay type: functional, cell-based; conditions: TR146, 48 h; method in brief: as §1
SCC-4 [3] = assay: Induction of apoptosis in human SCC-4 cells assessed as increase in apoptotic cells at 2 uM after 48 hrs by Annexin V-FITC/PI staining based flow cytometry method; assay type: functional, cell-based
Method in brief: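 SCC4 cells were treated at 0.5 or 2 μM for 48 h, then stained with Annexin V/PI and analysed by flow cytometry. Data are mean ± SEM of three independent experiments, with an unpaired one-tailed t-test versus vehicle.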

KYSE-520 cell line [4] = assay: Cytotoxicity against human KYSE520 cells assessed as inhibition of cell growth measured after 48 hrs by alamar blue viability assay; assay type: functional, cell-based; conditions: KYSE-520, 48 h
Method in brief: (§2)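 KYSE-520 oesophageal cells were exposed to at least 8 increasing concentrations for 48 h or 72 h. Viability was read out to give IC50, as the mean ± SD of at least three independent experiments.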

KYSE-520 cell line [5] = assay: Cytotoxicity against human KYSE520 cells assessed as inhibition of cell growth measured after 72 hrs by alamar blue viability assay; assay type: functional, cell-based; conditions: KYSE-520, 72 h; method in brief: as §2
KYSE-520 cell line [6] = assay: Induction of apoptosis in human KYSE520 cells assessed as increase in apoptotic cells at 3 to 10 uM after 72 hrs by Annexin V-FITC/PI staining based flow cytometry method; assay type: functional, cell-based; conditions: dose 3-10 µM
Method in brief: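 KYSE-520 cells were treated at 3 and 10 μM for 72 h, then analysed by flow cytometry after Annexin V/PI dual staining.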

Tubulin (Homo sapiens) = Tubulin (Homo sapiens) (UniProt P68371+Q9H4B7+P0DPH7+P68366+Q13509+Q71U36+P04350+Q3ZCM7+P07437+P68363+Q9BQE3+Q6PEY2+Q13885+Q9BVA1+Q9BUF5); assay: Binding affinity to microtubule polymerization (unknown origin) assessed as formation of microtubule at 27.5 uM measured for 2 hrs by plate reader method; assay type: protein-complex assay
Method in brief: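 25 μM tubulin in GAB buffer with compound at 27.5 μM or DMSO vehicle; podophyllotoxin 27.5 μM as destabiliser control. Polymerisation started by raising temperature from 4 to 37 °C at time 0; microtubule formation followed as absorbance increase over time.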

NIH3T3 = assay: Cytotoxicity against mouse NIH3T3 cells assessed as inhibition of cell growth measured after 24 hrs by neutral red uptake assay; assay type: functional, cell-based; conditions: NIH3T3, 24 h
Method in brief: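 Neutral red uptake viability test. NIH3T3 fibroblasts or primary human oral epithelial cells were exposed to compound at 0.1 to 120 μM. EC50 was derived, with SD below 5%.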

A549 = assay: Cytotoxicity against human A549 cells assessed as inhibition of cell growth measured after 48 hrs by MTT assay; assay type: functional, cell-based; conditions: A549, 48 h
[7] = Mutagenicity in Salmonella typhimurium TA98 in presence of rat liver S9 fraction at 0.3 to 60 uM by AMES test; assay type: toxicity, subcellular; conditions: salmonella enterica subsp. enterica serovar typhimurium, s9, 60 µM; dose 0.3-60 µM
[8] = Mutagenicity in Salmonella typhimurium TA98 in absence of rat liver S9 fraction at 0.3 to 60 uM by AMES test; assay type: toxicity; conditions: salmonella enterica subsp. enterica serovar typhimurium, s9, 60 µM; dose 0.3-60 µM
SCC-4 [9] = assay: Induction of autophagy in human SCC-4 cells assessed as increase in LC3-II to LC3-I ratio at 10 uM incubated for 30 mins in presence of EBSS followed by compound addition and measured after 3 hrs by Western blot analysis; assay type: functional, cell-based
Method in brief: (§3)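 SCC4 cells were pre-incubated with or without EBSS for 30 min, then given 10 μM compound, with 10 μM chloroquine as reference, for 3 h. LC3-I/II was assessed by Western blot with GAPDH loading control. The LC3-II/LC3-I ratio came from densitometry, as mean ± SEM of four experiments, with an unpaired one-tailed t-test.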

SCC-4 [10] = assay: Induction of autophagy in human SCC-4 cells assessed as increase in LC3-II to LC3-I ratio at 10 uM in absence of EBSS measured after 3 hrs by Western blot analysis; assay type: functional, cell-based; method in brief: as §3
SCC-4 [11] = assay: Induction of autophagy in human SCC-4 cells assessed as decrease in UlK1 protein level at 10 uM in measured after 24 hrs by Immunoblotting analysis; assay type: functional, cell-based
Method in brief: (§4)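 SCC4 cells under basal conditions were treated at 10 μM for 24 h. Autophagy-related proteins were immunoblotted, and densitometry was expressed as a ratio normalised to vehicle control.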

SCC-4 [12] = assay: Induction of autophagy in human SCC-4 cells assessed as increase in UlK1 phosphorylation at 10 uM in measured after 24 hrs by Immunoblotting analysis; assay type: functional, cell-based; method in brief: as §4
HL-60 = assay: Induction of autophagy in human HL-60 cells assessed as increase in LC3-II protein level at 10 uM in presence of chloroquine […] by Immunoblotting analysis; assay type: functional, cell-based
HeLa [13] = assay: Induction of cell morphological changes in human HeLa cells at 10 uM measured after 3 hrs by LysoTracker Red staining based microscopic analysis; assay type: functional
Method in brief: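 Living HeLa cells were treated at 10 μM, or with BafA1 at 300 nM, for 3 h, then incubated with 75 nM LysoTracker red. Cells were imaged by spinning disc microscopy at 37 °C, 5% CO2.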

HeLa [14] = assay: Induction of autophagy in human HeLa cells assessed as increasing number of autophagosomes at 1 to 10 uM incubated for 3 hrs with HBSS medium by immunofluorescence based laser scanning confocal microscopic analysis; assay type: functional, cell-based; conditions: dose 1-10 µM
Method in brief: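 HeLa cells were treated in HBSS at 1 or 10 μM, with BafA1 300 nM as reference, for 3 h. After fixation in ice-cold methanol, LC3 and LAMP1 were immunostained. Laser scanning confocal microscopy assessed autophagosome number and LC3/LAMP1 colocalisation.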

[15] = target: Nuclear factor NF-kappa-B complex (Homo sapiens) (UniProt Q00653+P19838+Q04206); assay: Inhibition of NF-kappaB phosphorylation in human HL-60 cells at 10 uM measured after 2 hrs by Immunoblotting analysis; assay type: cell-based
Sequence of Nuclear factor NF-kappa-B complex (Homo sapiens) (P19838 whole entry, looked up): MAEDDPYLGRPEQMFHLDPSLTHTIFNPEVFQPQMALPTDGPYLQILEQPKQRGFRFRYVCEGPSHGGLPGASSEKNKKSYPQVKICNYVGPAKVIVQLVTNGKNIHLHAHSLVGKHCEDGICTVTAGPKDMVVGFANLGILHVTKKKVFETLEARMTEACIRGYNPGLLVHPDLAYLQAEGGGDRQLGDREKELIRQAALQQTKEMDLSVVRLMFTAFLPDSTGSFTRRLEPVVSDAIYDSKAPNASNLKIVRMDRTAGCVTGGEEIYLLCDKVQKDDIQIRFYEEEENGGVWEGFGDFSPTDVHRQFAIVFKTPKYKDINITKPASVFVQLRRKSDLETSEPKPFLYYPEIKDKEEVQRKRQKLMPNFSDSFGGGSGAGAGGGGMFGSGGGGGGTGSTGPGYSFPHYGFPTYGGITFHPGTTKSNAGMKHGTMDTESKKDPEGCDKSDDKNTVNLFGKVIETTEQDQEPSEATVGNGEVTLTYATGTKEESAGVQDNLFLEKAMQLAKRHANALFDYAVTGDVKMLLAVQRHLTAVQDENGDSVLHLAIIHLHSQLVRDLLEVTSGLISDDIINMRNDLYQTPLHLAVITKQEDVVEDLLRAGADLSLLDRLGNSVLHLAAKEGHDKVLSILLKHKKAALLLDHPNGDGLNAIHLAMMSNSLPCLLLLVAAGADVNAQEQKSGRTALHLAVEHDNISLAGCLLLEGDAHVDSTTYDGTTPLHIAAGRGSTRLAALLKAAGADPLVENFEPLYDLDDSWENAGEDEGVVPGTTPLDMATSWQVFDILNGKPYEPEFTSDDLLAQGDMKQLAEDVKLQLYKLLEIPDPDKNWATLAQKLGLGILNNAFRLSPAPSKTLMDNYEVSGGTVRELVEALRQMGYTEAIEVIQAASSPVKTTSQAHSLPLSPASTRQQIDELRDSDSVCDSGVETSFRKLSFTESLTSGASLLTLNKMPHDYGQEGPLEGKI
Sequence of Nuclear factor NF-kappa-B complex (Homo sapiens) (Q00653 whole entry, looked up): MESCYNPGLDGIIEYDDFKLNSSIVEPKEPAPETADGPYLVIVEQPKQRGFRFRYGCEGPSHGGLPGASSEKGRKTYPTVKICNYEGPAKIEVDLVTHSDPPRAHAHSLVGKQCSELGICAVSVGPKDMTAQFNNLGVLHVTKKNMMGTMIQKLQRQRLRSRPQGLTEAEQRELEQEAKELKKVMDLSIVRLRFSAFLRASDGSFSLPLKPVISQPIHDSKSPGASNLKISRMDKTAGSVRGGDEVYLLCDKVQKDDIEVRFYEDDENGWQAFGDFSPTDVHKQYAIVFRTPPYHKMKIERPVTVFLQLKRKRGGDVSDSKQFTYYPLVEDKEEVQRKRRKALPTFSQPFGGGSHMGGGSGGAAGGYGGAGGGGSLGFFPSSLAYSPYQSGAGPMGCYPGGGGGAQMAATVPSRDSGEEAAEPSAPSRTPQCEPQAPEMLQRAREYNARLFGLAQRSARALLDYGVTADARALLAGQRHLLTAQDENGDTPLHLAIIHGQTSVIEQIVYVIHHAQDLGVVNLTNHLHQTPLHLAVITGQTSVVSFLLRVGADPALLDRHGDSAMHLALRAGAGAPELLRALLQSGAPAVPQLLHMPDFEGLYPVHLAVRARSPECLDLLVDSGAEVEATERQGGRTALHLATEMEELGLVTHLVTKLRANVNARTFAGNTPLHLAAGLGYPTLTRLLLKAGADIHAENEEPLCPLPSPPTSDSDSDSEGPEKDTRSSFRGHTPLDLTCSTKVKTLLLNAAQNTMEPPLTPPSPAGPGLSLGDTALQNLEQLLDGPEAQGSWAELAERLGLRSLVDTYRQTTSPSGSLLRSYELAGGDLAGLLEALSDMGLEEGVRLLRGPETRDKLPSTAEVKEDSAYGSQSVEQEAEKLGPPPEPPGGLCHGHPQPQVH
Sequence of Nuclear factor NF-kappa-B complex (Homo sapiens) (Q04206 whole entry, looked up): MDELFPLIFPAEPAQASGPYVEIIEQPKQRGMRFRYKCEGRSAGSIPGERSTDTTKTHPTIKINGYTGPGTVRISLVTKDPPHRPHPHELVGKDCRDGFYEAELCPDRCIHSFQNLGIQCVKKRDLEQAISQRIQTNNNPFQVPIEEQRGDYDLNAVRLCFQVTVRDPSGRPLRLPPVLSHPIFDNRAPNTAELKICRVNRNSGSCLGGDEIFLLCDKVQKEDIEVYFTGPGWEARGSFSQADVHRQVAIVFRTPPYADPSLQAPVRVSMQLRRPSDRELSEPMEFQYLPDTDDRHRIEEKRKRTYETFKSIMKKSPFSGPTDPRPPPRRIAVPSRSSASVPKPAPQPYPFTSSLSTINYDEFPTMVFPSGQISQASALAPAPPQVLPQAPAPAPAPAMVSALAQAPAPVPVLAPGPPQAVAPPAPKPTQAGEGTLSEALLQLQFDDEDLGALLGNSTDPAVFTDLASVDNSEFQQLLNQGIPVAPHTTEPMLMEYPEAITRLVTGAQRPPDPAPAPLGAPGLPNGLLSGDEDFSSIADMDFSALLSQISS
Method in brief: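 HL-60 cells were treated at 10 μM or with DMSO vehicle for 2 h. Phospho-NF-κB and phospho-Erk1/2 were immunoblotted and quantified by densitometry relative to β-tubulin. Data are mean ± SD (n = 2), analysed by one-way ANOVA.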

[16] = Aqueous solubility of the compound in pH 3 measured after 24 hrs by HPLC/DAD/UV analysis; assay type: physicochemical; conditions: aqueous solution at pH 3, pH 3
Method in brief: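 Solubility in aqueous buffer at pH 3, measured by HPLC after 24 h.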

[17] = Metabolic stability in human liver microsomes assessed as half life by HPLC analysis; assay type: ADME, Microsome
Method in brief: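 Compound incubated with human liver microsomes plus an NADPH-generating system. Log % of compound recovered (100% at 0 min) was plotted against incubation time and fitted to a monoexponential decay. Controls were boiled microsomes, or microsomes without NADPH-GS, at 37 °C for 60 min.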

| Structure (SMILES) | IC50 (SCC-4 [1]) | IC50 (Ca9-22) | IC50 [2] | Activity (SCC-4 [3]) | IC50 (KYSE-520 cell line [4]) | IC50 (KYSE-520 cell line [5]) | Activity (KYSE-520 cell line [6]) | Activity (Tubulin (Homo sapiens)) | EC50 (NIH3T3) | IC50 (A549) | Activity [7] | Activity [8] | Activity (SCC-4 [9]) | Activity (SCC-4 [10]) | Activity (SCC-4 [11]) | Activity (SCC-4 [12]) | Activity (HL-60) | Activity (HeLa [13]) | Activity (HeLa [14]) | inhibition [15] | other results |
| --- | --- | --- | --- | --- | --- | --- | --- | --- | --- | --- | --- | --- | --- | --- | --- | --- | --- | --- | --- | --- | --- |
| CN1CCN(C(=O)OC2=C(c3cccc4ncccc34)Oc3cc4ccccc4cc3-n3cccc32)CC1 | 540 nM | 130 nM | 880 nM | Active | 3600 nM | 1680 nM | Active | Active | 450 nM | 774 nM | Non-Toxic | Non-Toxic | Active | Active | Active | Active | Active | Active | Active | Active | solubility at 24 h [16]: 204 µM (≈ 103 µg/mL); half-life [17]: 0.513 h |
| O=C(OC1=C(c2cccc3ncccc23)Oc2cc3ccccc3cc2-n2cccc21)C1CCNCC1 | 850 nM | 2000 nM | 4500 nM | Active | 1680 nM | 890 nM | Active | Active | 600 nM | 6150 nM | Non-Toxic | Non-Toxic | Active | Active | Active | Active | Active | Active | Active | Active | solubility at 24 h [16]: 271 µM (≈ 132 µg/mL); half-life [17]: 1.52 h |
